The results in this text go back to ChEMBL document CHEMBL1127618, “A novel nonpeptide HIV-1 protease inhibitor: elucidation of the binding mode and its application in the design of related analogs” (J Med Chem, 1994).

The target in this assay is Human immunodeficiency virus type 1 protease (Human immunodeficiency virus 1, UniProt Q72874). In words: Inhibition of HIV-1 protease. The procedure, abridged:
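HIV-1 protease at 6.0 nM final added to inhibitor plus 40 μM undecapeptide substrate H-His-Lys-Ala-Arg-Val-Leu-(p-NO2)Phe-Glu-Ala-Nle-Ser-NH2, 1.0% DMSO, in 80 mM NaOAc, 160 mM NaCl, 1.0 mM EDTA, 1.0 mM DTT, 0.1% PEG 8000, pH 4.7, 37 °C. Inhibitor at […]. After 5 min, quenched with 2% TFA. Substrate and product resolved by reversed-phase HPLC (A220). % control from % conversion gives IC50.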
Broadly, the IC50 is the point on the concentration scale where inhibition reaches its midpoint. With `O=c1oc2ccccc2c(O)c1CCCOCc1ccccc1`, the midpoint of inhibition, the IC50, lay at 38 µM. The figure for `O=c1oc2ccccc2c(O)c1CCCN(Cc1ccccc1)c1ccccc1` is 13 µM; for `O=c1c(CCCOc2cccc(CO)c2)c(O)oc2ccccc12` it is 2.3 µM. The figure for `O=c1oc2ccccc2c(O)c1CCCN(c1ccccc1)c1ccc(F)cc1` is 5.5 µM.

`O=c1oc2ccccc2c(O)c1CCCOc1cccc(Cl)c1` came in with an IC50 of 1.4 µM. Next, `CCOC(=O)c1cccc(OCCCc2c(O)oc3ccccc3c2=O)c1`: 1.4 µM; `COc1ccc(CCCCc2c(O)oc3ccccc3c2=O)cc1`: greater than 100 µM. Next, `COc1ccccc1CCCCc1c(O)c2ccc(O)cc2oc1=O`: 0.52 µM; `O=c1oc2ccccc2c(O)c1CCCCc1ccccc1`: 110 µM; `O=c1c(CCCO)c(O)oc2ccccc12`: 86 µM. Next, `O=c1oc2ccccc2c(O)c1CCCCOc1ccccc1`: greater than 100 µM; `O=c1oc2ccccc2c(O)c1CCCOc1ccccc1`: 2.3 µM.

In the case of `O=c1oc2ccccc2c(O)c1CCCOc1cccc([N+](=O)[O-])c1`, the IC50 worked out at 4 µM. `O=c1oc2ccccc2c(O)c1CCCSc1ccccc1`: the IC50 is 26 µM. This IC50 is about 6.5-fold higher than that of the compound before. In the case of `O=c1oc2ccccc2c(O)c1CCOc1ccccc1`, the IC50 was 53 µM. This IC50 is about 2-fold higher than that of the compound before. As to `O=c1[nH]c2ccccc2c(O)c1CCCOc1ccccc1`, the IC50 is greater than 200 µM. The figure for `O=c1oc2ccccc2c(O)c1SCCOc1ccccc1` is 24 µM; for `O=c1c(CC/C(=N/O)c2ccccc2)c(O)oc2ccccc12` it is 71 µM; for `COc1ccccc1CCCCc1c(O)oc2ccccc2c1=O` it is 1.7 µM. Next, `COc1ccccc1OCCCc1c(O)oc2ccccc2c1=O`: 44 µM. The figure for `O=c1oc2ccccc2c(O)c1CCOCc1ccccc1` is 4 µM; for `COc1ccccc1CCCCc1c(O)oc2cc(OCc3ccccc3)ccc2c1=O` it is greater than 100 µM; for `O=C(O)c1cccc(OCCCc2c(O)oc3ccccc3c2=O)c1` it is 7 µM.

Turning to `N#Cc1cccc(OCCCc2c(O)c3ccccc3oc2=O)c1`, the midpoint of inhibition, the IC50, lay at 0.67 µM. The figure for `O=c1oc2ccccc2c(O)c1CCCOC1CCCCC1` is 32 µM; for `O=C(CCc1c(O)c2ccccc2oc1=O)c1ccccc1` it is 90 µM; for `NC(=O)c1cccc(OCCCc2c(O)oc3ccccc3c2=O)c1` it is 3.9 µM. The figure for `Nc1cccc(OCCCc2c(O)oc3ccccc3c2=O)c1` is 6.4 µM; for `COc1ccc2c(O)c(CCCCc3ccccc3OC)c(=O)oc2c1` it is 3.3 µM.
